Source: PubChem BioAssay (several laboratories)
MC4R ag barr: agonists of human melanocortin 4 receptor (MC4R) beta-arrestin. P32245. U2OS MC4R beta-arrestin complementation, luminescence; percent of melanotan II response, DMSO zero. activation, % at 8.9 µM. 0.98% of 360,000 active. AID 540308;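 active means activation above a per-plate cutoff, the mean activation of sample wells on that plate plus 3 SD, cut at about 8% in these data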
Target sequence (P32245 whole entry, looked up): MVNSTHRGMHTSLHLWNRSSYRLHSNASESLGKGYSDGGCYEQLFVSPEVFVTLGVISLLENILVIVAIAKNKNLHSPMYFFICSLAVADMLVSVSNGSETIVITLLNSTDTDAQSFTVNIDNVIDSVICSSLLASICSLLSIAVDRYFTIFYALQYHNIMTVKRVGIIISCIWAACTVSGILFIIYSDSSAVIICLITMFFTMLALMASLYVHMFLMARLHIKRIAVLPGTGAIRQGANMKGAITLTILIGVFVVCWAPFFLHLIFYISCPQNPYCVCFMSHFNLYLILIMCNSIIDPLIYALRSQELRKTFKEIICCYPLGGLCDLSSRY
Exocytosis inh: blocks lytic granule exocytosis | TALL-104 LAMP-1 surface exposure, flow cytometry; cells stimulated with thapsigargin and PMA | inhibition, % at 10 µM | 0.66% of 360,000 active | AID 651702;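 active means inhibition above about 55%, limit read from the data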
sPLA2-III inh: Inhibits HGIII-sPLA2 liposome hydrolysis, primary screen. 0.56% of 370,000 active. QFRET BODIPY PC-A2 liposome hydrolysis, fluorescence. inhibition, % at 12.2 µM. Q9NZ20. AID 743126;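 active means inhibition above mean plus 3 SD of compounds lying within the high and low control bounds, cut at about 19% in these data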
A1 inh: inhibitors of the anti-apoptotic protein A1, read as caspase activation | MEF A1-2A-BIM cells, Caspase-Glo 3/7 luminescence, 3 h; percent of clofoctol response, vehicle zero | caspase activation, % (no concentration beside the values) | 0.066% of 330,000 active | AID 2462;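 active means over half of replicate activation scores above 10%, or exactly half above 10 with the replicate mean above 10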
NTR1 agonist: NTR1 (human) agonism; P30989; AID 493036; activation, % at 20 µM; 0.17% of 330,000 active; NTR1-U2OS beta-arrestin-GFP spot imaging, agonist mode;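 active means activation at or above 40% of the spot to cytoplasm intensity ratio, with at least 20 cells analyzed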
Target sequence (P30989 whole entry, looked up): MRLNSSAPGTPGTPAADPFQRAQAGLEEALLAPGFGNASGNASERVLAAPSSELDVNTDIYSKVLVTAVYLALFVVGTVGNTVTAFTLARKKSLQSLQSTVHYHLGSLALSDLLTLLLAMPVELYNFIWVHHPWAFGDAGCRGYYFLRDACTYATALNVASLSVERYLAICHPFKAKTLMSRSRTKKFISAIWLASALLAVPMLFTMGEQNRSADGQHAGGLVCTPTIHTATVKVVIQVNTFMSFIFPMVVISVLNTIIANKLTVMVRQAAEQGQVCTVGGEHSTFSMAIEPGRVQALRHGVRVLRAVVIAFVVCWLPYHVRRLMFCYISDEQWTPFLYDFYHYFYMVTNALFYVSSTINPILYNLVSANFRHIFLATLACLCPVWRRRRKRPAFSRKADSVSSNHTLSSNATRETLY
MC4R antagonist: blocks human MC4R cAMP signaling. P32245. MC4R-expressing cells, MTII-stimulated cAMP, LANCE TR-FRET. inhibition, % at 6.5 µM. 0.48% of 360,000 active;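 active means inhibition above its plate's cutoff, the mean of tested wells on that plate plus 3 SD, cut at about 29% in these data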
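System – human MC4R-expressing U2OS cells · Also added – Melanotan II · Dosing – one concentration, 6.5 µM nominal · Timing – 30-min compound, 1-h challenge, 1-h detection, room temperature · Measured by – Eu-cAMP/anti-cAMP TR-FRET, emission 671 nm · Replicates – singlicate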
hGIII sPLA2 conf: human GIII-sPLA2 inhibition, confirmation | inhibition, % at 12.2 µM | shares compounds with sPLA2-III inh | AID 743280 | recombinant hGIII-sPLA2, BODIPY PC-A2 QFRET fluorescence | 34% of 2,000 active;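 active means mean inhibition across triplicates above the hit cutoff set in the earlier primary screen, cut at about 19% in these data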
BODIPY interf: 535nm fluorescence interference, HGIII-sPLA2 counter-screen; BODIPY FL product fluorescence interference, QFRET; AID 743282; 8.5% of 2,000 active; inhibition, % at 12.2 µM; shares compounds with sPLA2-III inh;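 active means average inhibition above the solvent-only control mean plus 3 SD, cut at about 6% in these data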
BODIPY interf DR: 535nm optical interference dose response, HGIII-sPLA2 counter-screen; shares compounds with sPLA2-III inh; IC50, µM; 240 tested, under 10 active; BODIPY FL product fluorescence interference, cell-free;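 active means IC50 at or below 10 µM; inactive means IC50 above 10 µM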
Each line names hits and unclear results; the compound was inactive in the other large screens (follow-up assays come after a bar, where shown). Hits are enriched below; roughly 2.5% of the tested compounds scored in any of these assays.

Cc1cc2[nH]c(=O)c(=O)[nH]c2cc1S(=O)(=O)N1CCN(c2ccccc2)CC1	none
CN1C2CCC1/C(=C\c1ccc(F)cc1)C(=O)/C2=C/c1ccc(F)cc1	none
O=C1[C@@H](CCc2ccccc2)[C@@H]2c3cc4ccccc4cc3C=NN2[C@@H]2c3cc4ccccc4cc3C=NN12	none (no result: MC4R ag barr, Exocytosis inh, A1 inh, NTR1 agonist, MC4R antagonist)
Cc1ccc2nc(-c3ccc(NC(=O)CN4C(=O)c5ccccc5C4=O)cc3)sc2c1	none
CC1(C)CC(=O)C=C(Nc2ccc(Br)cn2)C1	sPLA2-III inh 21 | hGIII sPLA2 conf inactive | BODIPY interf inactive
Cc1cccc(N2CCN(S(=O)(=O)c3c(C)noc3/C=C/N(C)C)CC2)c1C	sPLA2-III inh 27 | hGIII sPLA2 conf 24 | BODIPY interf inactive
O=C(NCCN1CCOCC1)c1ccc2c(c1)N(Cc1ccccc1F)C(=O)c1ccccc1S2	none
CC(=O)C(C(C)=O)C1(O)C(=O)c2ccccc2C1=O	sPLA2-III inh 22 | hGIII sPLA2 conf inactive | BODIPY interf inactive
CC(C)Cc1c2c([nH]c(=S)c1C#N)CCCC2	sPLA2-III inh 20 | hGIII sPLA2 conf 30 | BODIPY interf inactive | BODIPY interf DR inactive
CCOC(=O)c1cc(C(=O)NC(C)c2ccccc2)c(=O)[nH]c1C (stereo unspecified)	none
O=C(COc1ccc(C2SCCS2)cc1)Nc1ccc(Cl)cc1	none
C=CCn1c(CSc2ccc(C)cc2)n[nH]c1=S	sPLA2-III inh 22 | hGIII sPLA2 conf 25 | BODIPY interf inactive
O=C1c2cccc([N+](=O)[O-])c2C(=O)N1c1cccnc1	none
O=C(O)CCCN1C(=O)/C(=C/c2ccncc2)SC1=S	none
CCOC(=O)CNC(=O)CSc1nnc(C)c(=O)[nH]1	none
COC(=O)[C@]12C[C@H](CC(=O)NCc3ccc(OC)c(OC)c3)C(=O)N(CCc3ccc(OC)c(OC)c3)C1=C[C@H](C(C)C)O[C@@H]2C1CC1	none (no result: MC4R ag barr, Exocytosis inh, A1 inh, NTR1 agonist, MC4R antagonist)
Cc1ccccc1NC(=S)NC(=O)c1cncc(Br)c1	sPLA2-III inh 23 | hGIII sPLA2 conf inactive | BODIPY interf inactive
COc1ccc(Cl)c(-c2cc(C(=O)NCc3ccco3)[nH]n2)c1	none (no result: A1 inh, NTR1 agonist)
O=C(NNC(=S)Nc1ccccc1Cl)c1ccccc1Br	sPLA2-III inh 22 | hGIII sPLA2 conf 26 | BODIPY interf inactive
O=C(CSc1nnc(-c2ccccc2)n1-c1ccc(Cl)cc1)c1ccccc1Br	none (no result: MC4R ag barr, Exocytosis inh, A1 inh, NTR1 agonist, MC4R antagonist)
Cc1ccc2[nH]c(-c3cccc(N)c3)cc2c1	sPLA2-III inh 25 | hGIII sPLA2 conf inactive | BODIPY interf inactive
CCCCCC1CCC(c2n[nH]c(=S)n2C)CC1 (stereo unspecified)	sPLA2-III inh 20 | hGIII sPLA2 conf 26 | BODIPY interf inactive
O=C1N2Cc3ccccc3C2CS(=O)(=O)N1CCc1ccccc1 (stereo unspecified)	none (no result: MC4R ag barr, Exocytosis inh, A1 inh, NTR1 agonist, MC4R antagonist)
CC1CCCCN1C(=S)NCCc1ccccc1 (stereo unspecified)	sPLA2-III inh 22 | hGIII sPLA2 conf inactive | BODIPY interf inactive
COC(=O)c1cc(=O)n(Cc2ccc3c(c2)OCO3)c(=Nc2ccc(F)cc2)s1	none
COc1ccccc1NC(=S)N1CCC(c2nc3cc(C)c(C)cc3[nH]2)CC1	sPLA2-III inh 21 | hGIII sPLA2 conf inactive | BODIPY interf inactive
CCOCCc1nnc(NC(=O)CCc2ccccc2)s1	none
CCOc1cccc(/C=N/NC(=S)Nc2cc(S(=O)(=O)N3CCOCC3)ccc2N2CCOCC2)c1O	sPLA2-III inh 23 | hGIII sPLA2 conf 33 | BODIPY interf inactive
Cc1cc2ncn(N)c2cc1C	sPLA2-III inh 90 | hGIII sPLA2 conf inactive | BODIPY interf inactive
CCOC(=O)[C@H]1[C@H]2COc3cc(OC)ccc3[C@@H]2N2C(=O)c3cc(F)ccc3NC(=O)[C@@]12C	sPLA2-III inh 31 | hGIII sPLA2 conf inactive | BODIPY interf inactive
COc1cccc(-c2nnc(SCC(=O)Nc3cccc4ccccc34)n2Cc2ccco2)c1	none (no result: MC4R ag barr, Exocytosis inh, A1 inh, NTR1 agonist, MC4R antagonist)
CC(=O)NC(CC(C)C)C(=O)O (stereo unspecified)	none (no result: A1 inh, NTR1 agonist)
CCCn1c(NC(=S)Nc2ccccc2)nc2ccccc21	sPLA2-III inh 37 | hGIII sPLA2 conf 48 | BODIPY interf inactive | BODIPY interf DR inactive
C[C@@H]1CN([C@H](C)CO)C(=O)CCCn2nncc2CO[C@H]1CN(C)C(=O)Nc1ccc2c(c1)OCCO2	none (no result: MC4R ag barr, Exocytosis inh, A1 inh, NTR1 agonist, MC4R antagonist)
CC(C)CCNC(=S)Nc1ccccc1F	sPLA2-III inh 20 | hGIII sPLA2 conf inactive | BODIPY interf inactive
COc1cc(NC(=O)c2cc(-c3ccccc3)on2)cc(OC)c1OC	none
CCN(CC)C(=O)c1ncn2c1c(=O)[nH]c1ccccc12	sPLA2-III inh 20 (no result: A1 inh, NTR1 agonist) | hGIII sPLA2 conf inactive | BODIPY interf inactive
S=C(/N=c1/sccn1Cc1ccccc1)NC1CC1	sPLA2-III inh 20 | hGIII sPLA2 conf inactive | BODIPY interf inactive
CCOC(=O)[C@H]1[C@H]2COc3cc(OC)ccc3[C@@H]2N2C(=O)c3cc(OC)ccc3NC(=O)[C@@]12C	sPLA2-III inh 26 | hGIII sPLA2 conf inactive | BODIPY interf inactive
S=c1[nH]nc(Cc2cccc3ccccc23)o1	sPLA2-III inh 24 | hGIII sPLA2 conf inactive | BODIPY interf inactive
COCCNC(=O)/C(C#N)=C/c1c(N2CC(C)OC(C)C2)nc2ccccn2c1=O (stereo unspecified)	sPLA2-III inh 21 | hGIII sPLA2 conf inactive | BODIPY interf inactive
C#CCOc1ccc(/C=C2/C(=O)ON=C2C)cc1Cl	none
COc1ccc(C2Nc3ccccc3C(=O)N2c2ccc(F)cc2)cc1CSc1ccccn1 (stereo unspecified)	MC4R ag barr 33, sPLA2-III inh 20 | hGIII sPLA2 conf inactive | BODIPY interf inactive
Cc1ccccc1-c1ccc2c(c1)[C@@H]1C[C@H](N(C)S(=O)(=O)c3ccc(Cl)cc3)[C@H]([C@H](C)O)CN1CC2	none (no result: MC4R ag barr, Exocytosis inh, A1 inh, NTR1 agonist, MC4R antagonist)
CC(=O)Oc1ccc(N(C(C)=O)S(=O)(=O)c2ccccc2)c2ccccc12	none (no result: A1 inh, NTR1 agonist)
CCN(CC)C(=O)/C(=C/c1ccc2c(c1)OCO2)NC(=O)c1ccc(Br)cc1	sPLA2-III inh 20 | hGIII sPLA2 conf inactive | BODIPY interf inactive
N=C(N)SCc1ccc(Cl)c2ccccc12	sPLA2-III inh 45 (no result: A1 inh, NTR1 agonist) | hGIII sPLA2 conf 32 | BODIPY interf inactive | BODIPY interf DR inactive
COc1ccccc1OCCCn1cc(C#N)c2ccccc21	none
Cc1ccc(S(=O)(=O)N2CCN(C(=O)c3cc(S(=O)(=O)N4CCOCC4)c(Cl)cc3Cl)CC2)cc1	none (no result: A1 inh, NTR1 agonist)
S=C(Nc1ccccc1)N1CCCN1c1ccccc1	sPLA2-III inh 20 | hGIII sPLA2 conf inactive | BODIPY interf inactive
CCOC(=O)[C@H]1[C@H]2COc3cc(OC)ccc3[C@@H]2N2C(=O)c3ccc(C)cc3NC(=O)[C@@]12C	sPLA2-III inh 25, A1 inh inconclusive | hGIII sPLA2 conf inactive | BODIPY interf inactive
CC(=O)Nc1cc(-c2cccc(C(=O)N(C)C)c2)cn2c(-c3cccc(C(=O)N(C)C)c3)cnc12	none (no result: A1 inh, NTR1 agonist)
CSCc1cc(N(C)C)nc(SCc2ccc(Cl)c(Cl)c2)n1	sPLA2-III inh 21 | hGIII sPLA2 conf inactive | BODIPY interf inactive
